Assay results reported in ChEMBL document CHEMBL1143613, “Neurosteroid analogues. 10. The effect of methyl group substitution at the C-6 and C-7 positions on the GABA modulatory and anesthetic actions of (3alpha,5alpha)- and (3alpha,5beta)-3-hydroxypregnan-20-one” (J Med Chem, 2005).

Key:
[1] = target: GABA-A receptor; anion channel; experiment: Displacement of [35S]TBPS from picrotoxin site of GABA-A receptor of rat brain membranes; format: cell membranes, Membrane
[2] = target: T1, GABA-A receptor; alpha-1/beta-2/gamma-2 (Rattus norvegicus) (UniProt P18508+P62813+P63138); experiment: Ratio of currents mediated by rat Alpha-1-beta-2-gamma-2L GABA-A receptor expressed in Xenopus oocytes at 10 uM in presence of 2 uM GABA; format: cell-based; conditions: Oocyte
Summary of the method: (§1)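 Rat α1β2γ2L GABAA receptors expressed in Xenopus oocytes. Test compound at 0.1, 1 or 10 µM was co-applied with 2 µM GABA, the control GABA concentration. The value is the ratio of current with compound to current without it. At least four oocytes per concentration, with standard error of the mean.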

[3] = target: T1, GABA-A receptor; alpha-1/beta-2/gamma-2 (Rattus norvegicus); experiment: Ratio of currents mediated by rat Alpha-1-beta-2-gamma-2L GABA-A receptor expressed in Xenopus oocytes at 0.1 uM in presence of 2 uM GABA; format: cell-based; conditions: Oocyte; summary of the method: as §1
[4] = target: T1, GABA-A receptor; alpha-1/beta-2/gamma-2 (Rattus norvegicus); experiment: Ratio of currents mediated by rat Alpha-1-beta-2-gamma-2L GABA-A receptor expressed in Xenopus oocytes at 1.0 uM in presence of 2 uM GABA; format: cell-based; conditions: Oocyte; summary of the method: as §1
[5] = target: T1, GABA-A receptor; alpha-1/beta-2/gamma-2 (Rattus norvegicus); experiment: Ratio of currents mediated by rat Alpha-1-beta-2-gamma-2L GABA-A receptor expressed in Xenopus oocytes at 10 uM in the absence of GABA; format: cell-based; conditions: Oocyte
Summary of the method: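 Direct gating on rat α1β2γ2L GABAA receptors in Xenopus oocytes. Compound at 10 µM was applied with no GABA. The value is the compound-only current divided by the current from 2 µM GABA alone. At least four oocytes, with standard error of the mean.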

[6] = Dose required for measuring loss of swimming reflex (LSR) in Xenopus laevis tadpoles; format: functional
Summary of the method: (§2)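 Xenopus laevis tadpoles scored for loss of swimming (LSR) or righting (LRR) response. 10 animals were used at each of five or more concentrations. Error given as standard error of the mean.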

[7] = Dose required for measuring the loss of righting reflex (LRR) in Xenopus laevis tadpoles; format: functional; summary of the method: as §2

Structure (SMILES)	IC50 [1]	Ratio [2]	Ratio [3]	Ratio [4]	Ratio [5]	ED50 [6]	ED50 [7]
CC(=O)[C@H]1CC[C@H]2[C@@H]3C[C@H](C)[C@@H]4C[C@H](O)CC[C@]4(C)[C@H]3CC[C@]12C	3080 nM	2.51	0.96	1.02	0.15	5500 nM	2660 nM
CC(=O)[C@H]1CC[C@H]2[C@@H]3C[C@@H](C)[C@H]4C[C@H](O)CC[C@]4(C)[C@H]3CC[C@]12C	5.7 nM	10	2.5	7.7	0.59	1050 nM	510 nM
CC(=O)[C@H]1CC[C@H]2[C@@H]3[C@@H](C)C[C@H]4C[C@H](O)CC[C@]4(C)[C@H]3CC[C@]12C	1240 nM					5500 nM	1340 nM
CC(=O)[C@H]1CC[C@H]2[C@@H]3C[C@H](C)[C@H]4C[C@H](O)CC[C@]4(C)[C@H]3CC[C@]12C	2940 nM	3.24	1.01	1.17	0.06	8900 nM	1400 nM
CC(=O)[C@H]1CC[C@H]2[C@@H]3[C@@H](C)C[C@@H]4C[C@H](O)CC[C@]4(C)[C@H]3CC[C@]12C	1240 nM					5500 nM	1360 nM
CC(=O)[C@H]1CC[C@H]2[C@@H]3[C@H](C)C[C@@H]4C[C@@H](O)CC[C@]4(C)[C@H]3CC[C@]12C	10800 nM					10000 nM	1250 nM
CC(=O)[C@H]1CC[C@H]2[C@@H]3[C@H](C)C[C@H]4C[C@@H](O)CC[C@]4(C)[C@H]3CC[C@]12C						5500 nM	1630 nM
CC(=O)[C@H]1CC[C@H]2[C@@H]3CC[C@@H]4C[C@H](O)CC[C@]4(C)[C@H]3CC[C@]12C		9.77	1.2	2.82	0.06	300 nM	60 nM
CC(=O)[C@H]1CC[C@H]2[C@@H]3C[C@@H](C)[C@@H]4C[C@H](O)CC[C@]4(C)[C@H]3CC[C@]12C	45 nM	22.5	1.48	4.36	0.62	550 nM	400 nM
CC(=O)[C@H]1CC[C@H]2[C@@H]3[C@H](C)C[C@H]4C[C@H](O)CC[C@]4(C)[C@H]3CC[C@]12C	5990 nM					5500 nM	2680 nM
CC(=O)[C@H]1CC[C@H]2[C@@H]3[C@H](C)C[C@@H]4C[C@H](O)CC[C@]4(C)[C@H]3CC[C@]12C	1040 nM					5500 nM	1670 nM
CC(=O)[C@H]1CC[C@H]2[C@@H]3CC[C@H]4C[C@H](O)CC[C@]4(C)[C@H]3CC[C@]12C		9.65	1.26	3.89	0.37	5500 nM	420 nM
